Assay outcomes (PubChem BioAssay)
Hits are enriched below; roughly 1.2% of the tested compounds scored in any of these assays.
A3G deaminase = APOBEC3G (human) deaminase inhibition | Q9HC16 | recombinant A3G, ssDNA deamination FAM/TAMRA fluorescence | 330,000 compounds, 0.28% hits | inhibition, % at 20 µM | AID 493012;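 active = inhibition of at least 40% at 20 µM, with no more than 30% in the related APOBEC3A deaminase screen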
ABHD5-PLIN5 inh = ABHD5-PLIN5 protein interaction inhibition. Split G. princeps luciferase complementation, luminescence, 4 h. inhibition, % at 4 µM. 360,000 compounds, 0.78% hits. Q00G26+Q8WTS1. AID 602281;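 active = inhibition above the mean inhibition across every tested compound plus 3 SD, cut at about 22% in these data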
Target sequence (Q00G26 whole entry, looked up): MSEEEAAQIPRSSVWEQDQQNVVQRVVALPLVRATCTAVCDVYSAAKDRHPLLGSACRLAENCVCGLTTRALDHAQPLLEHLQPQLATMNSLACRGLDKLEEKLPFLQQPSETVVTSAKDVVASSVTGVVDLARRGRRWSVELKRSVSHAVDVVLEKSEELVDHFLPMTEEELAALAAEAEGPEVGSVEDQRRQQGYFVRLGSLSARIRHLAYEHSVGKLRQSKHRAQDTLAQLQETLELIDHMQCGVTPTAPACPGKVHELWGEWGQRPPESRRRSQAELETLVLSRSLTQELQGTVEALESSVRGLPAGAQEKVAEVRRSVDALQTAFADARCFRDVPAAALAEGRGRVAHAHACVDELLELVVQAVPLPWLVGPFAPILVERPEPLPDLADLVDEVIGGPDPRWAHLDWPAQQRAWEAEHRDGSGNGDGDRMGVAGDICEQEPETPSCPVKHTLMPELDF
Target sequence (Q8WTS1 whole entry, looked up): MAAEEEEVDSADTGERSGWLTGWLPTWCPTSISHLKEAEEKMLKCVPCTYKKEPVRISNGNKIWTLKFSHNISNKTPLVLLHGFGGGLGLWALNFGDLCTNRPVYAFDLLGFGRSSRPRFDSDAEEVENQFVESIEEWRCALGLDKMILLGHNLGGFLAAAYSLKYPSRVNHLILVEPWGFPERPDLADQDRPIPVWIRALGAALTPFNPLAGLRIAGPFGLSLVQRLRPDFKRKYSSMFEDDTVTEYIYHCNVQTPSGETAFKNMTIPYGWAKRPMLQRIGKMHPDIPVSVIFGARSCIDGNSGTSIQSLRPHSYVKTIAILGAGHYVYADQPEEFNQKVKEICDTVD
APOBEC3A inh = inhibitors of human APOBEC3A DNA deaminase | recombinant A3A, FAM/TAMRA ssDNA deamination fluorescence | inhibition, % at 20 µM | 330,000 compounds, 0.41% hits | AID 493011;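 active = at least 40% inhibition at 20 µM here, with at most 30% in a related deaminase screen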
FN deposition inh = fibronectin deposition inhibition | AID 743247 | 350,000 compounds, 0.086% hits | AH1F fibroblasts, Alexa488-fibronectin deposition fluorescence, overnight | inhibition, % at 12.6 µM;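 active = mean inhibition across replicates of 30% or more, regardless of how many single replicates reach that level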
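Material: AH1F fibroblasts assembling fluorescent fibronectin matrix; amount: 10000 AH1F cells/well; medium: DMEM, 2% serum; reagent: Alexa488-fibronectin, 24 nM final in well; dosing: single compound dose, delivered by pin transfer; incubation: 1 h adhesion, overnight exposure; detection: fluorescence after three HBSS washes, excitation 485 nm, emission 525 nm; measure: fibronectin deposition inhibition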
APOBEC3A confirm = confirmation of human APOBEC3A DNA deaminase inhibitors; recombinant A3A, ssDNA deaminase UDG fluorescence assay; 1,400 compounds, 63% hits; inhibition, % at 20 µM; shares compounds with APOBEC3A inh;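 active = inhibition reaching a set limit, 80% of the first screen's cutoff, at 20 µM in any replicate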
UDG ctr A3A = counter-screen for APOBEC3A inhibitors: UDG. shares compounds with APOBEC3A inh. UDG counterscreen, FAM/TAMRA uracil oligo fluorescence. inhibition, % at 20 µM. 1,000 tested, under 10 active; call rule not given here
A number is an active result; 0 = inactive; - = no result given.

SMILES	A3G deaminase	ABHD5-PLIN5 inh	APOBEC3A inh	FN deposition inh	APOBEC3A confirm	UDG ctr A3A
CCC(=O)N1[C@@H](CO)[C@@H](c2ccccc2)C12CN(C(=O)CN1CCOCC1)C2	-	-	-	0	-	-
Cc1cc(NC2CCCCC2)nc(NCc2ccccc2)n1	0	0	0	0	-	-
CN(C)CCN(C(=O)c1ccc(S(=O)(=O)N2CCCC2)cc1)c1nc2ccc(Br)cc2s1	0	0	0	0	-	-
CC(=O)c1ccc(OCCCC(=O)Nc2cc(S(=O)(=O)N3CCCCC3)ccc2C)cc1	0	0	40.1	0	0	-
O=C(C[C@@H]1CC[C@@H]2[C@H](COC[C@H](O)CN2C(=O)c2ccc(F)cc2)O1)NCc1cccc(F)c1	-	-	-	0	-	-
CCOc1ccccc1OCC(=O)Nc1cc(S(=O)(=O)N2CCCCC2)ccc1N1CCN(CC)CC1	0	0	60.2	0	54.6	0
CC(=O)N1CCN(c2nc(N)c(C#N)c(CC#N)c2C#N)CC1	0	0	0	0	-	-
O=C(NCCN1CCOCC1)c1ccc(Cl)cc1[N+](=O)[O-]	0	0	45.9	-	10.1	0
CCOc1ccc(OC(=O)c2cccc(S(=O)(=O)N3CCN(C)CC3)c2)cc1	0	0	59.7	0	0	-
CCN1CCN(c2ccc(S(=O)(=O)N3CCCCC3)cc2NC(=O)c2ccccc2)CC1	0	0	45.6	0	23.1	0
CO[C@H]1CC[C@@H]2CCN(C)C(=O)C[C@@H](c3ccccc3)CN(C)C(=O)c3cc(C#N)ccc3OC[C@@H]1O2	-	-	-	0	-	-
C[C@H]1CN([C@@H](C)CO)C(=O)c2cc(N(C)C)ccc2O[C@H]1CN(C)S(C)(=O)=O	-	-	-	0	-	-
Cc1nc(SCCOc2ccc(F)cc2)c2ccccc2n1	0	0	51.3	0	75.8	0
COc1cccc(-c2ccc(C3[C@H]4CNC[C@@H]3N4Cc3ccc(F)cc3)cc2)c1 (some centres not stated)	-	-	-	0	-	-
CCCNC(=O)C[C@H]1C[C@@H]2c3cc(NS(C)(=O)=O)ccc3O[C@@H]2[C@H](CO)O1	-	-	-	0	-	-
CO[C@@H]1CN(C)C(=O)c2ccc(NC(C)=O)cc2OC[C@@H](C)N(C(=O)CN(C)C)C[C@H]1C	-	-	-	0	-	-
CN1CCN(c2ccc(S(=O)(=O)N3CCCCC3)cc2NC(=O)Cc2c(F)cccc2Cl)CC1	0	0	45.7	0	35.6	0
CCn1c(SCC(=O)O)nc2sc3c(c2c1=O)CCC3	0	0	53.8	0	47.5	0
O=C(O)c1ccccc1NSc1ccccc1[N+](=O)[O-]	0	0	0	0	-	-
CO[C@H]1CN(C)C(=O)c2cc(NC(=O)Nc3ccccc3F)ccc2OC[C@@H](C)N(C)C[C@@H]1C	-	-	-	0	-	-
CCCCOc1ccc(NC(=O)CCSc2nccn2C)cc1	0	0	41.8	-	0	-
COc1ccc2nc(Nc3nc4cc5c(cc4s3)OCO5)sc2c1	0	0	46.1	0	38.6	0
CO[C@@H]1CN(C)C(=O)c2ccc(NC(=O)c3cc(C)on3)cc2OC[C@@H](C)NC[C@@H]1C	-	-	-	0	-	-
C/C(=N\Nc1ccc(Cl)c(C(=O)O)c1)c1cccs1	0	0	41.5	0	0	-
CCCCc1nnc(NC(=O)c2cccc(S(=O)(=O)N3CCN(C)CC3)c2)s1	0	0	58.1	0	0	-
SMILES	A3G deaminase	ABHD5-PLIN5 inh	APOBEC3A inh	FN deposition inh	APOBEC3A confirm	UDG ctr A3A
Cc1ccc(Nc2nc3ccccc3s2)cc1	0	0	0	0	-	-
CCOC(=O)c1ccc(NC(=O)CCS(=O)(=O)Cc2ccccc2)cc1	0	0	0	0	-	-
Cc1cccc(-c2nc3ccccc3c(=O)n2NC(=O)c2ccc([N+](=O)[O-])c(C)c2)c1	0	0	49.0	-	0	0
CCn1c(SCC(=O)Nc2ccc3c(c2)OCO3)nnc1C1CC1	0	0	0	0	-	-
CN1CCN(S(=O)(=O)c2cccc(C(=O)Nc3cc(C(F)(F)F)ccc3N3CCCCC3)c2)CC1	0	0	44.1	0	0	-
NC(=S)Nn1c(-c2ccccc2)nc2ccccc2c1=O	0	0	41.6	-	0	0
O=C(C[C@H]1CC[C@H]2[C@@H](COC[C@@H](O)CN2Cc2nccs2)O1)NCc1ccccc1	-	-	-	0	-	-
CCN1CCN(c2ccc(S(=O)(=O)N3CCCCC3)cc2NC(=O)Cc2ccccc2)CC1	0	0	57.1	0	64.1	0
CNC[C@@H]1Oc2ccc(NS(C)(=O)=O)cc2C(=O)N(C)C[C@@H]1C	-	-	-	0	-	-
COc1ccccc1/C=c1\sc2nc(-c3ccco3)nn2c1=O	0	0	0	-	-	-
CCN1CCN(c2ccc(S(=O)(=O)N3CCCCC3)cc2NC(=O)c2cccc(C(F)(F)F)c2)CC1	0	0	57.2	0	50.8	0
Oc1[nH]c2ccccc2c1N=Nc1nc(Nc2ccccc2)nc(N2CCOCC2)n1	0	0	44.5	0	0	-
CCOC(=O)c1sc(N=NC2=C(O)CCCC2=O)c(C(=O)OCC)c1C	0	0	40.3	0	18.2	0
COc1ccc2nc(Nc3ccc4c(c3)OCO4)sc2c1	0	0	0	0	-	-
N#Cc1ccc(-c2ccc3c(c2)[C@@H]2[C@@H](CCN2C(=O)c2ccc4c(c2)OCO4)[C@@H](CO)N3)cc1	-	-	-	0	-	-
CCOc1ccc(S(=O)(=O)N2CCN(C(=O)CN3C(=O)NC4(CCCC4)C3=O)CC2)cc1	0	0	40.9	0	35.5	0
Cc1c2cccn2cc[n+]1C	0	0	41.8	0	77.5	0
CN1C(=O)c2cc(NC(=O)c3ccc(F)cc3)ccc2OC[C@@H]2O[C@H](CC(=O)NC3CCC3)CC[C@@H]21	-	-	-	0	-	-
CCOc1ccc(/C=c2\sc3nc(-c4ccco4)nn3c2=O)cc1OCC	0	0	73.8	-	30.6	0
CO[C@@H]1CN(C)C(=O)c2ccc(NS(=O)(=O)c3ccc(C)cc3)cc2OC[C@@H](C)N(C(=O)NC(C)C)C[C@@H]1C	-	-	-	0	-	-
COc1cccc(C(=O)N/N=C/c2ccc(Oc3ccc([N+](=O)[O-])cn3)c(OC)c2)c1	0	0	59.2	0	61.6	0
Nn1c(-c2ccco2)n[nH]c1=S	0	0	0	0	-	-
S=c1[nH]nc(-c2ccc(Br)cc2)n1-c1ccc(Br)cc1	0	0	0	0	-	-
CC(C)Nc1nc(NC(C)C)nc(N(C)n2cnnc2)n1	0	0	41.0	-	0	-
CCC(=O)c1ccc(OCC(=O)Nc2cc(S(=O)(=O)N3CCCCC3)ccc2N2CCN(CC)CC2)cc1	0	0	55.5	0	66.4	0
O=C(Nc1ccc(NC(=O)C2CC2)cn1)c1ccccc1Cl	0	0	43.1	0	0	0
CCN1CCN(c2ccc(S(=O)(=O)N3CCCCC3)cc2NC(=O)c2ccc(C)o2)CC1	0	0	63.5	-	71.4	0
CCCNC(=O)N1CC2(C1)[C@@H](c1ccccc1)[C@H](CO)N2CC1CCOCC1	-	-	-	0	-	-
C[C@H]1CN(C)C(=O)c2cccnc2O[C@@H]1CN(C)C	-	-	-	0	-	-
